{"source": "paper PMC4418331", "about": "(Journal of Clinical Pharmacology, 2015)", "key": {"[1]": {"system": "dipeptidyl peptidase-4 (DPP-4)", "conditions": "in words; native GLP-1 ref 1; semaglutide ref 12; cited from earlier work"}, "[2]": {"conditions": "cited from earlier work"}, "[3]": {"assay": "Safety and tolerability assessments", "assay_type": "in vivo, human (postmenopausal women with T2D)", "conditions": "for Increase in serum amylase concentration / Increase in serum lipase concentration: mean ± SD", "procedure,_shortened": "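Test compound given subcutaneously once weekly, escalated 0.25 mg for 4 weeks, 0.5 mg for 4 weeks, then 1.0 mg for 5 weeks. A combined oral contraceptive was given once daily for 8 days before escalation and again during the final week. The investigator recorded AEs, both observed and spontaneously reported, with severity graded and relation assessed. Amylase and lipase were measured as change from baseline to end of treatment and to follow-up (5 weeks after last dose), mean ± SD.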"}, "[4]": {"conditions": "baseline to end of semaglutide treatment"}}}
{"compound": "CC[C@H](C)[C@H](NC(=O)[C@H](Cc1ccccc1)NC(=O)[C@H](CCC(=O)O)NC(=O)[C@H](CCCCNC(=O)COCCOCCNC(=O)COCCOCCNC(=O)CC[C@H](NC(=O)CCCCCCCCCCCCCCCCC(=O)O)C(=O)O)NC(=O)[C@H](C)NC(=O)[C@H](C)NC(=O)[C@H](CCC(N)=O)NC(=O)CNC(=O)[C@H](CCC(=O)O)NC(=O)[C@H](CC(C)C)NC(=O)[C@H](Cc1ccc(O)cc1)NC(=O)[C@H](CO)NC(=O)[C@H](CO)NC(=O)[C@@H](NC(=O)[C@H](CC(=O)O)NC(=O)[C@H](CO)NC(=O)[C@@H](NC(=O)[C@H](Cc1ccccc1)NC(=O)[C@@H](NC(=O)CNC(=O)[C@H](CCC(=O)O)NC(=O)C(C)(C)NC(=O)[C@@H](N)Cc1cnc[nH]1)[C@@H](C)O)[C@@H](C)O)C(C)C)C(=O)N[C@@H](C)C(=O)N[C@@H](Cc1c[nH]c2ccccc12)C(=O)N[C@@H](CC(C)C)C(=O)N[C@H](C(=O)N[C@@H](CCCNC(=N)N)C(=O)NCC(=O)N[C@@H](CCCNC(=N)N)C(=O)NCC(=O)O)C(C)C", "note": "[semaglutide]", "values": [{"measurement": "Degradation by dipeptidyl peptidase-4 (DPP-4)", "setting": "[1]", "value": "less susceptible to degradation by DPP-4"}, {"measurement": "Reported t1/2", "setting": "[2]", "value": "155 to 184", "unit": "h"}, {"measurement": "Subjects reporting diarrhea", "setting": "[3]; 6 subjects, all mild or moderate", "value": 14, "unit": "%"}, {"measurement": "Severe hypoglycemia (ADA classification)", "setting": "[3]; FPG at study site and self-measured at home", "value": "no cases of severe hypoglycemia were reported"}, {"measurement": "Increase in serum amylase concentration", "setting": "[3]; [4]", "value": "1.5 ± 15.3", "unit": "U/L"}, {"measurement": "Increase in serum lipase concentration", "setting": "[3]; [4]", "value": "9.4 ± 24.3", "unit": "U/L"}, {"measurement": "Increase in serum amylase concentration", "setting": "[3]; baseline to follow-up", "value": "7.0 ± 14.1", "unit": "U/L"}, {"measurement": "Increase in serum lipase concentration", "setting": "[3]; baseline to follow-up", "value": "10.7 ± 32.6", "unit": "U/L"}, {"measurement": "Antisemaglutide antibodies", "setting": "[3]; in vivo", "value": "No antisemaglutide antibodies were detected in any subject"}, {"measurement": "Changes in ECG or safety laboratory parameters, including calcitonin", "setting": "[3]; in vivo", "value": "No clinically meaningful changes were observed"}, {"measurement": "Pancreatitis", "setting": "[3]; in vivo", "value": "No cases of pancreatitis were reported"}, {"measurement": "Serum amylase values ≥3x ULN", "setting": "[3]; in vivo", "value": "No value was ≥3x ULN"}, {"measurement": "Duration of nausea episodes, median", "setting": "[3]; min, max: 0.01, 95.6", "value": 3.9, "unit": "days"}, {"measurement": "Injection-site reactions", "setting": "[3]; s.c. injection", "value": "no injection-site reactions were reported"}, {"measurement": "Subjects reporting TEAEs", "setting": "[3]; whole study (oral contraceptive and semaglutide periods), 38 of 43 subjects", "value": 88, "unit": "%"}, {"measurement": "Serious AEs", "setting": "[3]; whole study, n = 43", "value": "No serious AEs were reported"}]}
{"compound": "Glucagon-like peptide-1 [native GLP-1, reference compound]", "values": [{"measurement": "Degradation by dipeptidyl peptidase-4 (DPP-4)", "setting": "[1]", "value": "rapidly degraded"}, {"measurement": "Half-life (t1/2)", "setting": "[2]; in words", "value": "very short"}]}
